Results published in ChEMBL document CHEMBL3870332, “Development of pharmacophore models for small molecules targeting RNA: Application to the RNA repeat expansion in myotonic dystrophy type 1” (Bioorg Med Chem Lett, 2016).
Active and inactive are the calls of the source. The rule behind the calls is not given here.

Tests used:
HeLa [1] = test: Binding affinity to r(CUG)960 RNA (unknown origin) expressed in human HeLa cells co-expressing cTNT mini-gene assessed as reduction in deregulated cTNT exon5 alternative splicing at 10 uM measured after 20 to 24 hrs by RT-PCR analysis; assay type: cell-based
[2] = Binding affinity to biotinylated-r(CUG)12 RNA (unknown origin) assessed as disruption of r(CUG)12/His6-tagged MBNL1 complex at 50 uM incubated for 15 mins by TR-FRET assay
Procedure, shortened: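 TR-FRET disruption of a preformed r(CUG)12–MBNL1 complex, method as described previously; each compound screened at a single 50 µM concentration.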

C2C12 [3] = test: Binding affinity to r(CUG)800 RNA (unknown origin) expressed in mouse C2C12 cells assessed as increase in nucleocytoplasmic transport of mRNA at 12.5 to 50 uM measured after 20 to 24 hrs by luciferase reporter gene assay; assay type: cell-based
Procedure, shortened: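 Run in C2C12 cells expressing a luciferase-encoding mRNA carrying 800 CUG repeats in the 3′ UTR. Nucleocytoplasmic export is read as luciferase turnover of a pro-luminescent substrate. Compounds tested at 50, 25 and 12.5 µM.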

HeLa [4] = test: Binding affinity to r(CUG)960 RNA (unknown origin) expressed in human HeLa cells co-expressing cTNT mini-gene assessed as reduction in deregulated cTNT exon5 alternative splicing at 100 uM measured after 20 to 24 hrs by RT-PCR analysis; assay type: cell-based
[5] = Cytotoxicity against human HeLa cells expressing DM1 assessed as reduction in cell viability at 100 uM measured after 24 hrs by WST-1 assay; assay type: toxicity, cell-based
HeLa [6] = test: Increase in DMPK transcript level in human HeLa cells co-expressing DM1/DMPK and cTNT mini-gene at 100 uM measured after 20 to 24 hrs by RT-qPCR method; assay type: functional, cell-based
C2C12 [7] = test: Effect on luciferase expression in mouse C2C12 cells at 12.5 to 50 uM measured after 20 to 24 hrs by luminescence assay; assay type: functional, cell-based
Procedure, shortened: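 Counterscreen in the same C2C12 luciferase line without CUG repeats, used to flag compounds that enhance luciferase translation non-specifically. Compounds tested at 50, 25 and 12.5 µM.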

[8] = Binding affinity to AT hairpin DNA (unknown origin) measured after 30 mins by fluorescence analysis
[9] = Binding affinity to r(GC)20 RNA (unknown origin) measured after 5 mins by fluorescence analysis
[10] = Binding affinity to r(CUG)2 RNA (unknown origin) measured after 5 mins by fluorescence analysis
[11] = Binding affinity to tRNA (unknown origin) measured after 30 mins by fluorescence analysis

Row | SMILES | Activity [2] | Kd [8] | Kd [9] | Kd [10] | Kd [11] | Activity (HeLa [1]) | Activity (C2C12 [3]) | Activity (HeLa [4]) | Activity [5] | Activity (HeLa [6]) | Activity (C2C12 [7])
1 | O=C(Nc1ccccn1)c1cccc(OCc2cscn2)c1 | > 20% |  |  |  |  | Active | Active | Active | Non-Toxic | Active | 
2 | O=C(Nc1ccc2c(c1)C(=O)N(c1ccccc1)C2=O)c1ccco1 | > 20% |  |  |  |  |  | Active |  |  |  | Active
3 | Cc1c(C(=O)Nc2ccccn2)sc2nc(-c3ccccc3)cn12 | > 20% |  |  |  |  |  | Active |  |  |  | Active
4 | O=C(Nc1ccc(NC(=O)c2ccc(F)cc2)nc1)c1ccncc1 | > 20% | > 50 µM | > 30 µM | 4.6 µM | > 50 µM | Active | Active | Active | Non-Toxic |  | 

Continued, in another order:

Row | Activity [2] | Kd [8] | Kd [9] | Kd [10] | Kd [11] | SMILES | Activity (HeLa [1]) | Activity (C2C12 [3]) | Activity (HeLa [4]) | Activity [5] | Activity (HeLa [6]) | Activity (C2C12 [7])
5 | > 20% |  |  |  |  | Nc1ccc(-c2nc3ccc(-c4nc5ccc(N)cc5[nH]4)cc3[nH]2)cc1 |  |  |  |  |  | 
6 | > 20% |  |  |  |  | O=C(Nc1ccc2[nH]c(-c3ccc(F)cc3)nc2c1)c1ccncc1 |  | Active | Active | Non-Toxic |  | 
7 | > 20% |  |  |  |  | O=C(Nc1ccc(-c2nc3ccccc3[nH]2)cc1)c1cccnc1 |  | Active |  |  |  | Active
